Test results: ChEMBL document CHEMBL1136656, “Synthesis and Biological activity of kappa opioid receptor agonists. Part 2: preparation of 3-aryl-2-pyridone analogues generated by solution- and solid-phase parallel synthesis methods” (Bioorg Med Chem Lett, 2003)

Experiments:
[1] = biological target: T1, Kappa-type opioid receptor (Homo sapiens, UniProt P41145); test: Inhibition of [125I]-(D-Pro10)-Dynorphin A binding to human kappa opioid receptor from membranes of HEK293 cells; type: cell membranes
How it was run: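 Classical filter binding on membranes from HEK293 cells overexpressing human kappa opioid receptor, measuring displacement of [125I]-(D-Pro10)-Dynorphin A. Purified compounds were run as full dose–response curves and reported as mean IC50 ± SEM. Crude or partially purified mixtures were screened at a single concentration for percent inhibition of radioligand binding.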

[2] = biological target: Delta-type opioid receptor (Homo sapiens, UniProt P41143); test: Inhibition of [125I]deltorphin binding to human delta opioid receptor from membranes of HEK293 cells; type: cell membranes
How it was run: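 Displacement of [125I]-Deltorphin from membranes of HEK293 cells overexpressing human delta opioid receptor, read by classical filter binding. IC50 came from full dose–response curves on purified material, in single determinations.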

[3] = biological target: Mu-type opioid receptor (Homo sapiens, UniProt P35372); test: Inhibition of [125I]Enkephalin binding to human mu opioid receptor from membranes of HEK293 cells; type: cell membranes
How it was run: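 Filter binding on membranes of HEK293 cells overexpressing human mu opioid receptor, measuring displacement of [125I]-Enkephalin. IC50 came from full dose–response curves on purified material, in single determinations.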

[4] = biological target: T1, Kappa-type opioid receptor; test: Effective dose for agonistic activity towards human kappa opioid receptor from membranes of HEK293 cells was determined by radiolabeled [35S]GTP-gamma-S, assay; type: functional, cell membranes
[5] = biological target: T1, Kappa-type opioid receptor; test: Inhibitory concentration against [125I]-(D-Pro10)-Dynorphin A binding to human kappa opioid receptor from membranes of HEK293 cells; type: cell membranes; conditions: concentration not given here
How it was run: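 Filter binding on membranes from HEK293 cells overexpressing the human kappa opioid receptor. Displacement of [125I]-(D-Pro10)-Dynorphin A was measured, with full dose–response curves on purified material. IC50 is the mean of determinations, quoted with SEM.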

Mu-type opioid receptor, sequence (P35372 whole entry): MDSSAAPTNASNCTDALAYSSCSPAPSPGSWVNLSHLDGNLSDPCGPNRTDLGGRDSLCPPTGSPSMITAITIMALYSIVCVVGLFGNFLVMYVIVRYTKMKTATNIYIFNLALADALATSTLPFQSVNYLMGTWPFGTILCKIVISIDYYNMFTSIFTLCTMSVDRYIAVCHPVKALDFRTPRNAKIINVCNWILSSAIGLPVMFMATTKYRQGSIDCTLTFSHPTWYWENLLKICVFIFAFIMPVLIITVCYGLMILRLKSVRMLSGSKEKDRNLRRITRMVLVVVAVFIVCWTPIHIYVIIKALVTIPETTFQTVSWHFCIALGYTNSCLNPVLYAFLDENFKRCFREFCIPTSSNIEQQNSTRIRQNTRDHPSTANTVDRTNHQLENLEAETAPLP
T1 sequence (P41145 whole entry): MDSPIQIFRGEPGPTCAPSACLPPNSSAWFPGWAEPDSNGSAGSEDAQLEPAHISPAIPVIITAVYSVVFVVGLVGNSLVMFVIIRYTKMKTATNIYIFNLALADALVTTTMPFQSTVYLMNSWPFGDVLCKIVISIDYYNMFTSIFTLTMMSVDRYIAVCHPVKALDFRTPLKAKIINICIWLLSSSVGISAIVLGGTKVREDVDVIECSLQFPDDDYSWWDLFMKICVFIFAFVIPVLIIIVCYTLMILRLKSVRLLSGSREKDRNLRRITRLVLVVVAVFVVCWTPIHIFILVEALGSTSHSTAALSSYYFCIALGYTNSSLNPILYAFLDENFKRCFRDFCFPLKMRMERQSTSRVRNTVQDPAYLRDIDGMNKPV
Delta-type opioid receptor, sequence (P41143 whole entry): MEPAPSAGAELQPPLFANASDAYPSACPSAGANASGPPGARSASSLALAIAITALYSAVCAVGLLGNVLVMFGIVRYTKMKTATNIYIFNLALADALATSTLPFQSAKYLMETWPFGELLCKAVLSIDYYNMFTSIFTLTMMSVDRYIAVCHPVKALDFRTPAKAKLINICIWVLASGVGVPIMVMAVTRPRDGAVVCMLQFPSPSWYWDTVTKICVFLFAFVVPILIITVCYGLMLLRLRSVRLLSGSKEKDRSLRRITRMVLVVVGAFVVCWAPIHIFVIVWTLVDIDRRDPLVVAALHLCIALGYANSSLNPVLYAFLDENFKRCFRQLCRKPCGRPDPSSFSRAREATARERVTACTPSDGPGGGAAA

SMILES	IC50 [1] [µM]	IC50 [2] [µM]	IC50 [3] [µM]	ED50 [4] [µM]	inhibition [5] [%]	IC50 ([2]; hek293) [µM]	IC50 ([3]; hek293) [µM]
O=c1c(-c2ccccc2)cccn1C(CN1CCC(O)C1)c1ccccc1 (stereo in doubt; 20a)	0.465	> 10	> 10				
COc1ccc(F)cc1-c1cccn(C(CN2CCC(O)C2)c2ccccc2)c1=O (stereo unspecified)	0.0055	0.46	> 10	0.032			
O=c1c(Nc2ccccc2)cccn1C(CN1CCCC1)c1ccccc1 (stereo unspecified)	> 1						
O=c1c(-c2ccc(C(F)(F)F)cc2)cccn1C(Cn1ccnc1)c1ccccc1 (stereo unspecified)	> 10						
O=c1c(-c2cccc(CO)c2)cccn1C(CN1CCC(O)C1)c1ccccc1 (stereo unspecified)	0.0096	> 10	> 5				
O=c1c(-c2ccc(Cl)cc2Cl)cccn1C(CN1CCCC1)c1ccccc1 (stereo unspecified)	0.0023	> 10	2.1				
O=c1c(Nc2ccc(C(F)(F)F)cc2)cccn1C(CN1CCCC1)c1ccccc1 (stereo unspecified)	0.082	> 10	10				
O=C(O)c1cccc(-c2cccn(C(CN3CCC(O)C3)c3ccccc3)c2=O)c1 (stereo unspecified)					41		
O=C(O)COc1cccc(C(CN2CCCC2)n2cccc(-c3ccc(C(F)(F)F)cc3)c2=O)c1 (stereo unspecified)	0.42	5.6	> 10				
Nc1cccc(-c2cccn(C(CN3CCC(O)C3)c3ccccc3)c2=O)c1 (stereo unspecified)	0.025	> 10	2.91				
CC(=O)c1ccc(-c2cccn(C(CN3CCC(O)C3)c3ccccc3)c2=O)s1 (stereo unspecified)	0.038	> 10	> 10				
O=c1c(-c2ccccc2)nccn1C(CN1CCCC1)c1ccccc1 (stereo unspecified)	2.45						
O=C1COc2ccc(C(CN3CCCC3)n3cccc(-c4ccc(C(F)(F)F)cc4)c3=O)cc2N1 (stereo unspecified)	0.057	> 10	> 10				
Cc1cc(-c2cccn(C(CN3CCC(O)C3)c3ccccc3)c2=O)ccc1F (stereo unspecified)	0.0084	> 10	> 5				
O=c1c(-c2ccccc2)cncn1C(CN1CCCC1)c1ccccc1 (stereo unspecified)	1.76						
O=c1c(-c2ccc(F)cc2)cccn1C(CN1CCC(O)C1)c1ccccc1 (stereo unspecified)	0.033	> 10	> 10				
O=c1c(-c2ccc(C(F)(F)F)cc2)cccn1C(CN1CCOCC1)c1ccccc1 (stereo unspecified)	0.7	> 10	> 10				

SMILES	IC50 [1] [µM]	IC50 [2] [µM]	IC50 [3] [µM]	ED50 [4] [µM]	inhibition [5] [%]	IC50 ([2]; hek293) [µM]	IC50 ([3]; hek293) [µM]
COc1ccc(Cl)cc1-c1cccn(C(CN2CCC(O)C2)c2ccccc2)c1=O (stereo unspecified)	0.053	> 10	0.19				
COc1cccc(OC)c1-c1cccn(C(CN2CCC(O)C2)c2ccccc2)c1=O (stereo unspecified)	0.0098	> 10	3.91				
O=c1c(-c2ccccc2)cccn1C(CN1CCC(O)C1)c1ccccc1 (stereo in doubt; 14f)	0.47					> 10	> 10
COc1ccc(OC)c(-c2cccn(C(CN3CCC(O)C3)c3ccccc3)c2=O)c1 (stereo unspecified)	0.0069	> 10	2.22				
COc1ccc(C(CN2CCCC2)n2cccc(-c3ccc(C(F)(F)F)cc3)c2=O)cc1 (stereo unspecified)	0.32	> 10	> 10				
COc1ccccc1-c1cccn(C(CN2CCC(O)C2)c2ccccc2)c1=O (stereo unspecified)	0.094	> 10					
O=c1c(-c2ccc(C(F)(F)F)cc2)cccn1C(CN1C=CC=CC=N1)c1ccccc1 (stereo unspecified)	1.4	> 10	> 10				
O=c1c(-c2ccccc2)ccnn1C(CN1CCCC1)c1ccccc1 (stereo unspecified)	0.55						
Cc1ccc(Nc2cccn(C(CN3CCCC3)c3ccccc3)c2=O)cc1 (stereo unspecified)	0.094	> 10					
O=c1c(-c2ccc(Cl)cc2Cl)cncn1C(CN1CCCC1)c1ccccc1 (stereo unspecified)	0.041	> 10	9.6	0.615			
CC(=O)c1ccc(-c2cccn(C(CN3CCC(O)C3)c3ccccc3)c2=O)cc1 (stereo unspecified)	0.014	> 10	1.75				
Cc1ccc(C(C)Nc2cccn(C(CN3CCCC3)c3ccccc3)c2=O)cc1 (stereo unspecified)	0.33	> 10	> 10				
CCN(CC)c1ccc(C(CN2CCCC2)n2cccc(-c3ccc(C(F)(F)F)cc3)c2=O)cc1 (stereo unspecified)	3.08	> 10	> 10				
O=c1c(-c2ccc(OC(F)(F)F)cc2)cccn1C(CN1CCC(O)C1)c1ccccc1 (stereo unspecified)	0.0076	> 10	> 5				
O=Cc1ccccc1-c1cccn(C(CN2CCC(O)C2)c2ccccc2)c1=O (stereo unspecified)	0.013	> 10					
O=c1c(-c2cccc(OC(F)(F)F)c2)cccn1C(CN1CCC(O)C1)c1ccccc1 (stereo unspecified)	0.022	> 10	> 5				
